Measured values taken from ChEMBL document CHEMBL1158044, “Bioactive depsides and anthocyanins from jaboticaba (Myrciaria cauliflora)” (J Nat Prod, 2006).

Key:
[1] = Inhibition of IL8 production in cigarette smoke extract treated human SAE cells at 100 uM; format: functional; design: scale not given: the % may be the effect or the level left
Summary of the method: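 Primary human small airway epithelial cells, confluent, passages 4-8, kept in 5% CO2 at 37 °C. CSE made by drawing smoke of one unfiltered 2R1 reference cigarette through 25 mL DPBS, set to pH 7.4, filtered and diluted to 5% in growth medium. Compound (100 µM) added 30 min before 5% CSE. After 24 h, supernatant IL-8 read by ELISA. Two-sided Student's t-test, 5% level.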

[2] = Cytotoxicity against human HCT 116 cells after 72 hrs; format: functional, cell-based; settings: HCT-116, 72 h
Summary of the method: (§1)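 Colon cancer cells (10 000) seeded in DMEM with 10% FBS. After 24 h, treated with 1, 5, 10, 30, 50 and 70 µM compound for 72 h in DMEM with 1% FBS. Cells washed with PBS, trypsinized and counted on a Coulter Counter. IC50 derived. EGCG and Polyphenon E served as positive controls.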

SW480 = assay: Cytotoxicity against human SW480 cells after 72 hrs; format: functional, cell-based; settings: SW480, 72 h; summary of the method: as §1
[3] = Antiradical activity assessed as DPPH radical scavenging activity; format: physicochemical
Summary of the method: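 DPPH radical scavenging done per an earlier method with 400 µM DPPH. Tested on extracts, fractions and pure compounds, with gallic acid as positive control. IC50 reported.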

[4] = Inhibition of IL8 production in human SAE cells at 100 uM; format: functional; design: Activity: scale not given: the % may be the effect or the level left
Summary of the method: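 Confluent human small airway epithelial cells (passages 4-8, 5% CO2, 37 °C) given compound at 100 µM without smoke extract. IL-8 in supernatant measured by ELISA after 24 h. Significance by two-sided Student's t-test at the 5% level.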

HT-29 = assay: Cytotoxicity against human HT-29 cells after 72 hrs; format: functional, cell-based; settings: HT-29, 72 h; summary of the method: as §1

IC50 [3] | SMILES | Activity [1] | IC50 [2] | IC50 (SW480) | Activity [4] | inhibition at 100 µM ([4]; Homo sapiens, SAE) | IC50 (HT-29)
 | OC[C@H]1O[C@@H](Oc2cc3c(O)cc(O)cc3[o+]c2-c2cc(O)c(O)c(O)c2)[C@H](O)[C@@H](O)[C@@H]1O | 96% | 12 µM | 20 µM |  |  | 
61.8 µM | O=C(O)Cc1c(O)cc(O)cc1OC(=O)c1ccc(O)c(O)c1 | 70.3% | 30 µM |  | 74.9% |  | 
51.4 µM | COC(=O)Cc1c(O)cc(O)cc1OC(=O)c1ccc(O)c(O)c1 [JABOTICABIN] | 47.3% |  |  |  | 81.3% | 65 µM
 | OC[C@H]1O[C@@H](Oc2cc3c(O)cc(O)cc3[o+]c2-c2ccc(O)c(O)c2)[C@H](O)[C@@H](O)[C@@H]1O [KUROMANIN] | 36.4% | 100 µM | 100 µM | 65.3% |  | 100 µM
